Screening results (PubChem BioAssay)
Compounds with a hit are over-represented: about 3.1% of the library has one in this group of screens.
Cneo AK release = Cryptococcus neoformans lysis via adenylate kinase release | lysis activity, % at 15 µM | hit rate 0.2% among 360,000 | C. neoformans lysis, adenylate kinase release luminescence, 4 h; normalised: neutral wells 0, clomiphene wells 100 | AID 651654;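 active means mean lysis activity across replicates of at least 80%, whatever share of replicates individually reach that level; inactive means mean lysis activity below 80%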
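Material – log-phase Cryptococcus neoformans yeast cells · Input – 5 × 10^6 yeast cells/mL · Medium – fresh YPD growth medium · Doses – single compound concentration per well · Timing – static 4 h at 37 °C with compound, 1 h detection · Detection – adenylate kinase release luminescence · Read-out – signal increase indicating cell lysis · Control set – Clomiphene as positive lysis control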
GSIS activator = primary screen for activators of insulin secretion dependent on glucose, INS-1E cells, GLuc reporter luminescence; INS-1E GLuc reporter insulin secretion, 2-3 h; activation, % at 16.6 µM; hit rate 0.61% among 370,000; AID 743287;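 active means lowest replicate activation of at least 40%, so every replicate reaches that level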;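 further: 0% = median of neutral control wells and 100% = median of IBMX positive control wells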
miR-122 sensor = inhibitors of miR-122 in Huh7 cells. activation (reporter increase), % at 12.5 µM. hit rate 0.3% among 340,000. Huh7 miR-122 Renilla luciferase sensor, 48 h; neutral wells = 0, positive control = 100;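 active means mean replicate activation score at least 90 and every replicate individually at or above 90; inconclusive means only one of the two criteria met; inactive means neither criterion met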;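 further: higher luciferase means less miR-122 activity so hits act as miR-122 inhibitors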
rRNA inh HTS = inhibitors of bacterial rRNA selective over humanized ribosomes; AID 720706; hit rate 1.6% among 350,000; GFP signal change (wild-type ribosome), % (no concentration beside the values); E. coli WT GFP vs humanized-ribosome RFP mutants, fluorescence, 24 h; stronger effect = lower value; DMSO median 0, no signal -100;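 active means significant combined selectivity score with lowered wild-type GFP, culture density cut under 30%, mutant RFP and density less affected; inactive means any of these conditions unmet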
HIV Env fusion = inhibitors of HIV Env-mediated cell fusion. HeLa-JRFL Env/CEM21 cell fusion, luciferase. inhibition, % at 12.3 µM. hit rate 1.1% among 360,000. AID 651610;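 active means mean replicate inhibition score of at least 50 and every replicate individually at or above 50; inconclusive means only one of the two criteria met; inactive means mean below 50 and not all replicates reaching 50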;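 further: 0% = plate neutral controls and 100% = maraviroc near 300 nM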
CFTR F508del cor = CFTR F508del correction in bronchial cells | CFBE cells, YFP halide quenching; stimulated with forskolin plus potentiator P3; % fluorescence drop versus neutral controls | activity (quench increase), % at 7.58 µM | hit rate 0.36% among 350,000 | AID 720511;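 active means mean added fluorescence quench of at least 8% versus neutral control, with both replicates also reaching 8%; inconclusive means only one of the mean or replicate conditions met; inactive means mean below 8% and not both replicates reaching 8%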;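 further: cells transiently co-express mutant CFTR-F508del with the halide-sensitive YFP; corrector assay measuring rescue of mutant channel to the surface after 24 h compound exposure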
Numbers without * were called inactive; ? = inconclusive; . = no result shown; [ ] = another dose, or the depositor's remark.

SMILES	Cneo AK release	GSIS activator	miR-122 sensor	rRNA inh HTS	HIV Env fusion	CFTR F508del cor
O=C(N/N=C/c1c(O)ccc2ccccc12)c1ccc(Br)o1	5	-10	8	20	30	12*
CC(=O)N1[C@@H]2c3ccc(C4=CCCCC4)c(=O)n3C[C@@H]2[C@@H](CO)[C@@H]1C(=O)N1CCCCC1	-2	-11	-3[16.7 µM]	2	.	-3
O=C(c1cccc(F)c1)N1CC[C@@H]2[C@H]1c1cc(-c3ccccc3F)ccc1N[C@@H]2CO	-20	-17	-5[16.7 µM]	-4	.	0
C[C@H]1CCCCO[C@H](CN(C)C(=O)NC2CCCCC2)[C@@H](C)CN([C@@H](C)CO)C(=O)c2cc(NC(=O)Cc3ccccc3)ccc2O1	4	-31	2[16.7 µM]	-3	35[16.7 µM]	1
O=C(NCc1ccc(F)cc1)c1noc2c1CCCC2	.	.	.	5	.	-3
COc1ccc(/C=C2/CCc3ccccc3C2=O)cc1OC	-13	11	-4	.	58*	.
CC(C)C#Cc1ccc2c(c1)O[C@@H](CN(C)C(=O)c1cccnc1)[C@H](C)CN([C@H](C)CO)S2(=O)=O	0	0	-5[16.7 µM]	3	21[16.7 µM]	-3
CCCC(=O)Nc1ccc2c(c1)C(=O)N(C)C[C@@H](OC)[C@H](C)CN(C(=O)CN1CCOCC1)[C@H](C)CO2	7	2	.	-1	-1[16.7 µM]	8.4*
C[C@H]1CCCCO[C@H](CN(C)C(=O)Nc2ccc(C(F)(F)F)cc2)[C@@H](C)CN([C@@H](C)CO)C(=O)c2cc(NC(=O)Nc3ccc4c(c3)OCO4)ccc2O1	4	16	-3[16.7 µM]	3	72*[16.7 µM]	5
CCCN1C(=O)c2[nH]nc(-c3ccccc3)c2C1c1ccc(C)cc1 (centres undefined)	.	39	.	-23	0	4
CCOC(=O)c1cccc(S(=O)(=O)N(CCO)Cc2cc3cc(OC)ccc3[nH]c2=O)c1	12	11	-7	-18*	.	1
C[C@@H]1CCCCO[C@@H](CN(C)Cc2ccncc2)[C@@H](C)CN([C@H](C)CO)C(=O)c2cc(NC(=O)c3ccncc3)ccc2O1	93*	10	-4[16.7 µM]	0	-4[16.7 µM]	-2
COc1cc2c(cc1NC(=O)C(C)Sc1nc3ccccc3n1C)oc1ccccc12 (centres undefined)	.	14	.	.	-3	.
O=C(Nc1ccc(F)cc1)N[C@@H]1CC[C@H](CCNS(=O)(=O)c2ccccc2F)O[C@H]1CO	-1	-8	.	0	?	-1
Cc1ccc(Cc2c(-c3ccc(Br)cc3)nc3ccc(Cl)cn23)cc1	-1	-11	6	-27*	?	3
O=C(c1cc(-c2ccncc2)nc2c(Cl)cccc12)N1CCN(c2ccccc2F)CC1	-3	-4	18	10	.	14*
Cc1ncc(CN2CCCC(C(=O)Nc3ccc(-c4cccc(F)c4)cc3)C2)s1 (centres undefined)	-1	-67	-1	-31*	20	-2
COc1ccc(CN(C)C(=O)CNC(=O)CNC(=O)c2ccc(Cl)cc2Cl)cc1F	-2	6	.	3	0	1
N#Cc1c(-c2ccc(Cl)cc2)cc(-c2ccccc2)nc1SCC(=O)O	-4	-25	-3	-49	27	0
CCCC(=O)Nc1ccc2c(c1)C(=O)N(C)C[C@H](OC)[C@@H](C)CN(C(=O)c1cccnc1)[C@H](C)CO2	90*	1	.	1	.	-1
O=C(c1ccncc1)N1CCc2ccccc2C1	0	18	-5	2	.	0
Cc1onc(-c2c(Cl)cccc2Cl)c1-c1nc2cc(Cl)ccc2c(=O)o1	-2	-38	5	-34*	4	-1
Cn1c(=NC(=O)c2ccc(S(=O)(=O)N3CCCc4ccccc43)cc2)sc2cc(S(C)(=O)=O)ccc21	1	-9	6	.	7	.
CC1(C)CC(=O)C(C2C3=C(CC(C)(C)CC3=O)Oc3ccccc32)C(=O)C1 (centres undefined)	.	6	.	-22*	2	1
COc1ccc(CCNS(=O)(=O)c2ccc3c(c2)NC(=O)C(C)S3)cc1OC (centres undefined)	6	1	-5	-21	15	7
SMILES	Cneo AK release	GSIS activator	miR-122 sensor	rRNA inh HTS	HIV Env fusion	CFTR F508del cor
Cc1ccc(-c2c[n+](CC(=O)Nc3nc(-c4ccccc4)cs3)c3n2CCC3)cc1	.	-31	.	-47*	7	-1
C[C@H]1CC=CC[C@H](c2ccccc2)NC(=O)[C@H](C)N(C)C(=O)c2ccccc2O1 (mixture of isomers)	.	-3	.	-5	.	.
C[n+]1c2n(c3ccccc31)N=C(c1ccc(Cl)cc1)CS2	0	.	8	.	33	.
Cc1ccc(OCC(=O)Nc2ccccc2-c2ccccc2NC(=O)COc2ccc(C)cc2)cc1	.	-4	.	.	91*	.
CCOc1ccc(S(=O)(=O)N2CCOCC2)cc1NC(=O)C1=COCCO1	3	41*	.	8	-13	0
Cc1ccc(Nc2nc(Cl)nc3ncn(C)c23)c(C)c1	1	19	-7	-36*	-11	3
COc1ccccc1NS(=O)(=O)c1cc(C(=O)NCc2ccco2)ccc1C	2	.	110*	.	-37	.
C[C@H](CO)N1C[C@H](C)[C@@H](CN(C)C)Oc2c(NC(=O)Nc3ccc4c(c3)OCO4)cccc2C1=O	-6	3	16[16.7 µM]	4	.	-1
COC(=O)[C@]1(C)N[C@H](CN(C)S(=O)(=O)c2ccc(OC(F)(F)F)cc2)[C@@H]2C(=O)N(Cc3ccccc3)C(=O)[C@@H]21	4	-33	.	-21*	82*	1
Cc1ccc(-c2ccc([C@H]3[C@@H](CO)N4C(=O)CN(C(=O)c5ccncc5)C[C@@H]34)cc2)cc1	.	-1	.	-4	.	-4
COc1ccc(-c2cc(C(F)(F)F)nc(S(C)(=O)=O)n2)cc1	.	.	8	.	?	.
C[C@@H]1CN([C@H](C)CO)C(=O)CCCn2cc(nn2)CO[C@@H]1CN(C)C(=O)CCCN(C)C	105*	.	11[16.7 µM]	.	.	-3
O=c1[nH]c(=O)n(C2CC(O)C(CO)O2)cc1I (centres undefined)	.	6	34	26	-340	0
COCC(=O)N(C)C[C@H]1Oc2ncc(Br)cc2C(=O)N([C@H](C)CO)C[C@H]1C	-6	19	8[16.7 µM]	3	80*[16.7 µM]	-1
COc1ccc(S(=O)(=O)N2CCCCC2)cc1NC(=O)C1CC1C (centres undefined)	0	40*	.	12	.	-3
CN(C)c1ccc(/C=N/NC(=O)c2ccccc2Cl)cc1	5	52*	4	13	-15	.
CNC(=O)C(=O)Nc1ccc2c(c1)N(S(=O)(=O)c1cccs1)CCC2	0	5	.	-2	-14	-3
CN(C[C@@H]1N[C@H](CO)[C@@H]1c1ccc(-c2cccc(F)c2)cc1)S(C)(=O)=O	0	19	50[16.7 µM]	0	.	-9
COc1ccc(NC(=O)N2CCC(c3nc4ccccc4[nH]3)CC2)cc1	.	-1	-1	-22*	-2	2
CC(=O)N(C)C[C@@H]1Oc2cc(-c3ccc(C)cc3)ccc2S(=O)(=O)N([C@H](C)CO)C[C@H]1C	-1	-7	-4[16.7 µM]	-2	13[16.7 µM]	1
